{"source": "paper PMC5308454", "about": "(MedChemComm, 2016)", "key": {"NCI-H460 [1]": {"test_system": "NCI-H460", "details": "read-out: GI50 SRB assay NCI-H460; ref [13]; cited from earlier work"}, "DU-145 (prostate) [2]": {"test_system": "DU-145 (prostate)", "details": "read-out: GI50 SRB assay DU-145; ref [13]; cited from earlier work"}, "SK-OV-3 [3]": {"test_system": "SK-OV-3", "details": "read-out: GI50 SRB assay SK-OV-3; ref [13]; cited from earlier work"}, "[4]": {"test_system": "MCF7-luc-GFP-mCherry breast tumor", "assay": "Dynamic bioluminescence imaging", "assay_type": "in vivo, SCID mice", "details": "for Reduction in bioluminescence as compared to baseline or saline control: 4 h after injection, p<0.05"}, "[5]": {"test_system": "MCF7-luc-GFP-mCherry breast tumor", "assay": "Histological", "assay_type": "in vivo, SCID mice", "details": "120 mg/kg; 48 h post treatment", "summary_of_the_method": "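The same MCF7-luc-GFP-mCherry tumour-bearing SCID mice were dosed ip at 120 mg/kg, or with saline. After the 48 h BLI session they were sacrificed and the tumours excised. Tumour cross-sections were stained with H&E, and necrotic (pink) regions were scored against viable (purple) regions relative to the saline control.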"}, "tubulin [6]": {"test_system": "tubulin", "details": "read-out: Inhibition of tubulin polymerization IC50; ref [73]; cited from earlier work"}, "tubulin [7]": {"test_system": "tubulin", "assay": "Inhibition of tubulin polymerization", "assay_type": "biochemical", "details": "read-out: Inhibition of tubulin polymerization IC50; ± SD"}, "SK-OV-3 [8]": {"test_system": "SK-OV-3", "assay": "SRB cytotoxicity assay, SK-OV-3", "assay_type": "cell-based, human", "details": "read-out: GI50 SRB assay SK-OV-3; average of n ≥ 3 independent determinations"}, "DU-145 (prostate) [9]": {"test_system": "DU-145 (prostate)", "assay": "SRB cytotoxicity assay, DU-145", "assay_type": "cell-based, human", "details": "read-out: GI50 SRB assay DU-145; average of n ≥ 3 independent determinations"}, "NCI-H460 [10]": {"test_system": "NCI-H460", "assay": "SRB cytotoxicity assay, NCI-H460", "assay_type": "cell-based, human", "details": "read-out: GI50 SRB assay NCI-H460; average of n ≥ 3 independent determinations"}}, "note": "Where two headings read alike, the source gives them in different places."}
{"smiles": "COc1ccc(/C=C\\c2cc(OC)c(OC)c(OC)c2)cc1O", "note": "[CA4, combretastatin A-4]", "values": [{"measurement": "GI50", "setting": "NCI-H460 [1]", "result": 5, "unit": "nM"}, {"measurement": "GI50", "setting": "DU-145 (prostate) [2]", "result": 6.02, "unit": "nM"}, {"measurement": "GI50", "setting": "SK-OV-3 [3]", "result": 5.06, "unit": "nM"}]}
{"smiles": "COc1cc(/C2=C/CCCCc3c2ccc(OC)c3OP(=O)([O-])[O-])cc(OC)c1OC.[Na+].[Na+]", "note": "[Compound 24]", "values": [{"measurement": "Bioluminescence intensity at 24 and 48 h versus baseline", "setting": "[4]; 120 mg/kg ip single dose, 24 and 48 h, p<0.005", "result": "remained significantly below baseline values"}, {"measurement": "Reduction in bioluminescence as compared to baseline or saline control", "setting": "[4]; 120 mg/kg ip single dose", "result": "approximately 80%"}, {"measurement": "Vascular shutdown evidenced by bioluminescence imaging", "setting": "[4]; 120 mg/kg, 4 h post administration, effect continued at 24 and 48 h", "result": "significant vascular shutdown"}, {"measurement": "Tumor necrosis (H&E) as compared with saline control", "setting": "[5]", "result": "much more extensive necrosis"}]}
{"smiles": "COc1ccc(/C=C\\c2cc(OC)c(OC)c(OC)c2)cc1OP(=O)(O)O", "note": "[CA4P, Combretastatin A-4P]", "values": [{"measurement": "Reduction in bioluminescence as compared to baseline or saline control", "setting": "[4]; 120 mg/kg ip single dose", "result": "approximately 80%"}, {"measurement": "Tumor necrosis (H&E) as compared with saline control", "setting": "[5]", "result": "much more extensive necrosis"}, {"measurement": "IC50", "setting": "tubulin [6]", "result": "> 20000", "unit": "nM"}]}
{"smiles": "COc1ccc2c(c1O)CCCC=C2c1cc(OC)c(OC)c(OC)c1", "note": "[KGP18]", "values": [{"measurement": "IC50", "setting": "tubulin [7]", "result": 1400, "unit": "nM"}, {"measurement": "GI50", "setting": "SK-OV-3 [8]", "result": 0.0543, "unit": "nM"}, {"measurement": "GI50", "setting": "DU-145 (prostate) [9]", "result": 0.0249, "unit": "nM"}, {"measurement": "GI50", "setting": "NCI-H460 [10]", "result": 0.0418, "unit": "nM"}]}
